Results reported in article PMC3367325 (Journal of Natural Products, 2012).
Where two headings read alike, the source gives them in different places. Peptide text beside a SMILES is read from it. * marks the point of attachment. Cbz = O=C(OCc1ccccc1)*

How the values were obtained:
alpha(2B) adrenoceptor = settings: cited from earlier work
[1] = biological target: T1, human 20S proteasome (CT-L activity) (Homo sapiens, UniProt P28074); assay: Chymotryptic-like; format: biochemical; settings: purified human 20S proteasome
[2] = biological target: T1, human 20S proteasome (CT-L activity)
Aggregation assay = format: physicochemical; settings: 1 to 10 µM
HeLa cells = assay: Accumulation of ubiquitinylated proteins, confocal microscopy; format: cell-based, human; settings: 1.0 µM, 2 h, versus vehicle, p =0.001
[3] = pH of greater than seven; has been reported, no reference given; cited from earlier work
[4] = biological target: human 20S proteasome (T-L activity) (Homo sapiens, UniProt Q99436); assay: Tryptic-like; format: biochemical; settings: purified human 20S proteasome
[5] = biological target: T1, human 20S proteasome (CT-L activity); assay: IC50 pre- and post-centrifugation of palau’amine in reaction buffer; format: biochemical; settings: 15,000g for 30 min, supernatant
Procedure, shortened: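 Test compound in reaction buffer was spun at 15000g for 30 min, and the IC50 was compared with that of unspun material. CT-L assay: 1 nM purified human 20S proteasome in 50 mM Tris-HCl pH 7.5 with 0.03% SDS and Suc-LLVY-AMC at its Km, at 37 °C. AMC fluorescence (ex 380/em 460 nm) was read each minute for 30 min, and the maximal rate gave activity.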

NC1=N[C@]23CCCN2C(=O)c2cc(Br)c(Br)n2[C@@H]3N1 (racemic) [(±) -2, ±-dibromophakellin]
Activity against the alpha(2B) adrenoceptor (alpha(2B) adrenoceptor): agonist activity

O=c1c2cc(Br)c(Br)n2cc2n1CCC2 [compound 4]
Inhibition of the proteasome (all activities) [1]: devoid of all activity

CC(C)C[C@@H](C=O)NC(=O)[C@H](CC(C)C)NC(=O)[C@H](CC(C)C)NC(=O)OCc1ccccc1 [MG-132, reference compound] (Cbz-Leu-Leu-Leu-aldehyde)
CT-L proteolytic activity of 20S proteasome post-washing [2]: almost completely restored | CT-L proteolytic activity of 20S proteasome pre-washing [2]: completely abrogated

NC[C@@H]1[C@H]2CN3C(=O)c4cccn4[C@@H]4NC(N)=N[C@@]43[C@@H]2[C@]2(N=C(N)N[C@H]2O)[C@H]1Cl.O=C(O)C(F)(F)F (racemic) [(±) - 1, palau’amine]
Formation of aggregates (Aggregation assay): not to form aggregates | CT-L proteolytic activity of 20S proteasome pre-washing ([2]; 1 µM MG-132, 1 µM epoxomicin, 10 µM palau’amine, 1 nM 20S): complete abrogation | Binding mechanism to the 20S proteasome ([2]; kinetic analysis and washing experiments): irreversible-type | CT-L proteolytic activity of 20S proteasome post-washing ([2]; washed with 500 volumes of reaction buffer): complete abrogation | Accumulation of ubiquitinylated proteins (ubiquitin-Alexa 546 red fluorescence) (HeLa cells): robust increase | Stability at pH greater than seven (reported) [3]: unstable | Effect on T-L activity of the proteasome [4]: did not affect | Change in CT-L IC50 post-centrifugation versus pre-centrifugation [5]: no significant change
